Results reported in ChEMBL document CHEMBL1125609, “Nucleosides and nucleotides. 97. Synthesis of new broad spectrum antineoplastic nucleosides, 2'-deoxy-2'-methylidenecytidine (DMDC) and its derivatives” (J Med Chem, 1991).
In brackets after ≈: the same amount, converted by molar mass.

How the values were obtained:
[1] = system: Lewis lung carcinoma cell line; assay: In vitro inhibitory activity against Mouse Lewis lung carcinoma (3LL) cell line.; type: functional, cell-based
Outline: (§1)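 Each tumor cell line seeded at 1 × 10⁴/well and incubated with or without compound for 72 h; growth measured by MTT reduction, OD 570 nm, % inhibition relative to untreated control wells. IC50 (μg/mL) is the concentration giving 50% inhibition of cell growth.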

[2] = system: PC-14; assay: In vitro inhibitory activity against Human lung adenocarcinoma (PC-14) cell line.; type: functional, cell-based; outline: as §1
[3] = system: PC-13; assay: In vitro inhibitory activity against Human lung large-cell carcinoma (PC-13) cell line.; type: functional, cell-based; outline: as §1
[4] = system: PC10; assay: In vitro inhibitory activity against Human lung squamous cell carcinoma (PC-10) cell line.; type: functional, cell-based; outline: as §1
[5] = system: CCRF-CEM; assay: In vitro inhibitory activity against Human T-cell acute lymphoblastoid leukemia (CCRF CEM) cell line.; type: functional, cell-based; outline: as §1
[6] = system: PC-6; assay: In vitro inhibitory activity against Human lung small-cell carcinoma (PC-6) cell line.; type: functional, cell-based; outline: as §1
[7] = system: P-36 (Homo sapiens); assay: In vitro inhibitory activity against Human melanoma (P-36) cell line.
[8] = system: HL-60; assay: In vitro inhibitory activity against Human promyelocytic leukemia (HL-60) cell line.; type: functional, cell-based; outline: as §1
[9] = system: T-24; assay: In vitro inhibitory activity against Human bladder transitional-cell carcinoma (T-24) cell line.; type: functional, cell-based; outline: as §1
[10] = system: MOLT-4; assay: In vitro inhibitory activity against Human T-cell acute lymphoblastic leukemia (MOLT-4) cell line.; type: functional, cell-based; outline: as §1
[11] = system: KB; assay: In vitro inhibitory activity against Human oral epidermoid carcinoma (KB) cell line.; type: functional, cell-based; outline: as §1
[12] = system: B16; assay: In vitro inhibitory activity against Mouse melanoma (B16) cell line.; type: functional, cell-based; outline: as §1
[13] = system: U-937; assay: In vitro inhibitory activity against Human histiocytic lymphoma (U-937) cell line.; type: functional, cell-based; outline: as §1
[14] = system: L1210; assay: In vitro cytotoxic activity against Murine leukemia L1210 cells.; type: functional, cell-based; conditions: Mus musculus
Outline: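 L1210 murine leukemia cells seeded at 1 × 10⁴/well, exposed with or without compound for 72 h; MTT then added and OD 570 nm read. % inhibition = [1 − OD sample/OD control] × 100; IC50 (μg/mL) taken as concentration giving 50% growth inhibition.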

[15] = system: KATO III stomach cancer cell line; assay: In vitro inhibitory activity against Human gastric carcinoma (KATO III) cell line.; type: functional, cell-based; outline: as §1
[16] = system: TE-2; assay: In vitro inhibitory activity against Human esophagus adenocarcinoma (TE-2) cell line.; type: functional, cell-based; outline: as §1
[17] = system: SW480; assay: In vitro inhibitory activity against Human colon adenocarcinoma (SW-480) cell line.; type: functional, cell-based; outline: as §1

Structure (SMILES): C=C1C(n2ccc(N)nc2=O)O[C@H](CO)[C@@H]1O (stereo partly drawn)
- IC50 [1]: 16 µg/mL (≈ 66.9 µM)
- IC50 [2]: > 100 µg/mL
- IC50 [3]: 1 µg/mL (≈ 4.18 µM)
- IC50 [4]: > 100 µg/mL
- IC50 [5]: 0.067 µg/mL (≈ 0.28 µM)
- IC50 [6]: 39 µg/mL (≈ 163 µM)
- IC50 [7]: 0.36 µg/mL (≈ 1.5 µM)
- IC50 [8]: 0.04 µg/mL (≈ 0.167 µM)
- IC50 [9]: 1.1 µg/mL (≈ 4.6 µM)
- IC50 [10]: 0.041 µg/mL (≈ 0.171 µM)
- IC50 [11]: 1.4 µg/mL (≈ 5.85 µM)
- IC50 [12]: 3 µg/mL (≈ 12.5 µM)
- IC50 [13]: 0.44 µg/mL (≈ 1.84 µM)
- IC50 [14]: 0.37 µg/mL (≈ 1.55 µM)
- IC50 [15]: 8.3 µg/mL (≈ 34.7 µM)

Structure (SMILES): C=C1C(n2cc(CC)c(=O)[nH]c2=O)O[C@H](CO)[C@@H]1O (stereo partly drawn)
- IC50 [14]: > 100 µg/mL

Structure (SMILES): C=C1C(n2cc(Cl)c(N)nc2=O)O[C@H](CO)[C@@H]1O (stereo partly drawn)
- IC50 [14]: > 100 µg/mL

Structure (SMILES): C#Cc1cn(C2O[C@H](CO)[C@H](O)C2=C)c(=O)[nH]c1=O (stereo partly drawn)
- IC50 [14]: > 100 µg/mL

Structure (SMILES): C=C1C(n2cc(C)c(=O)[nH]c2=O)O[C@H](CO)[C@@H]1O (stereo partly drawn)
- IC50 [14]: 50 µg/mL (≈ 197 µM)

Structure (SMILES): C=C1C(n2cc(F)c(=O)[nH]c2=O)O[C@H](CO)[C@@H]1O (stereo partly drawn)
- IC50 [14]: > 100 µg/mL

Structure (SMILES): C=C1[C@H](n2ccc(=O)[nH]c2=O)O[C@H](CO)[C@H]1O
- IC50 [14]: > 100 µg/mL

Structure (SMILES): C=C1C(n2cc(I)c(N)nc2=O)O[C@H](CO)[C@@H]1O (stereo partly drawn)
- IC50 [14]: > 100 µg/mL

Structure (SMILES): C=C1C(n2cc(Br)c(=O)[nH]c2=O)O[C@H](CO)[C@@H]1O (stereo partly drawn)
- IC50 [14]: > 100 µg/mL

Structure (SMILES): C=C1C(n2cc(Br)c(N)nc2=O)O[C@H](CO)[C@@H]1O (stereo partly drawn)
- IC50 [14]: > 100 µg/mL

Structure (SMILES): C=C1C(n2cc(CC)c(N)nc2=O)O[C@H](CO)[C@@H]1O (stereo partly drawn)
- IC50 [14]: > 100 µg/mL

Structure (SMILES): C=C1C(n2cc(I)c(=O)[nH]c2=O)O[C@H](CO)[C@@H]1O (stereo partly drawn)
- IC50 [14]: > 100 µg/mL

Structure (SMILES): C=C1C(n2cc(F)c(N)nc2=O)O[C@H](CO)[C@@H]1O (stereo partly drawn)
- IC50 [1]: 22 µg/mL (≈ 85.5 µM)
- IC50 [2]: > 100 µg/mL
- IC50 [3]: 1.4 µg/mL (≈ 5.44 µM)
- IC50 [4]: > 100 µg/mL
- IC50 [5]: 0.1 µg/mL (≈ 0.389 µM)
- IC50 [6]: 16 µg/mL (≈ 62.2 µM)
- IC50 [7]: 0.25 µg/mL (≈ 0.972 µM)
- IC50 [8]: 0.053 µg/mL (≈ 0.206 µM)
- IC50 [9]: 0.94 µg/mL (≈ 3.65 µM)
- IC50 [16]: 1.8 µg/mL (≈ 7 µM)
- IC50 [17]: 4.4 µg/mL (≈ 17.1 µM)
- IC50 [10]: 0.03 µg/mL (≈ 0.117 µM)
- IC50 [11]: 1.4 µg/mL (≈ 5.44 µM)
- IC50 [12]: 9.2 µg/mL (≈ 35.8 µM)
- IC50 [13]: 0.4 µg/mL (≈ 1.56 µM)
- IC50 [14]: 0.33 µg/mL (≈ 1.28 µM)
- IC50 [15]: 8.3 µg/mL (≈ 32.3 µM)

Structure (SMILES): C=C1C(n2cc(Cl)c(=O)[nH]c2=O)O[C@H](CO)[C@@H]1O (stereo partly drawn)
- IC50 [14]: > 100 µg/mL

Structure (SMILES): C=C1C(n2cc(C)c(N)nc2=O)O[C@H](CO)[C@@H]1O (stereo partly drawn)
- IC50 [1]: > 100 µg/mL
- IC50 [2]: > 100 µg/mL
- IC50 [3]: > 100 µg/mL
- IC50 [4]: > 100 µg/mL
- IC50 [5]: > 1 µg/mL
- IC50 [6]: > 100 µg/mL
- IC50 [7]: > 100 µg/mL
- IC50 [8]: 3 µg/mL (≈ 11.8 µM)
- IC50 [9]: > 100 µg/mL
- IC50 [16]: > 100 µg/mL
- IC50 [17]: > 100 µg/mL
- IC50 [10]: > 100 µg/mL
- IC50 [11]: > 100 µg/mL
- IC50 [12]: > 100 µg/mL
- IC50 [13]: > 10 µg/mL
- IC50 [14]: 58 µg/mL (≈ 229 µM)
- IC50 [15]: > 100 µg/mL

Structure (SMILES): Nc1ccn([C@@H]2O[C@H](CO)[C@@H](O)[C@@H]2O)c(=O)n1 [CYTARABINE]
- IC50 [2]: > 100 µg/mL
- IC50 [3]: > 100 µg/mL
- IC50 [4]: > 100 µg/mL
- IC50 [5]: 0.32 µg/mL (≈ 1.32 µM)
- IC50 [6]: 50 µg/mL (≈ 206 µM)
- IC50 [7]: 11.1 µg/mL (≈ 45.6 µM)
- IC50 [8]: > 0.1 µg/mL
- IC50 [9]: 0.5 µg/mL (≈ 2.06 µM)
- IC50 [16]: > 100 µg/mL
- IC50 [17]: > 100 µg/mL
- IC50 [11]: 30.5 µg/mL (≈ 125 µM)
- IC50 [12]: 0.24 µg/mL (≈ 0.987 µM)
- IC50 [13]: 0.46 µg/mL (≈ 1.89 µM)
- IC50 [15]: > 100 µg/mL

Structure (SMILES): O=c1[nH]cc(F)c(=O)[nH]1 [FLUOROURACIL]
- IC50 [2]: 10 µg/mL (≈ 76.9 µM)
- IC50 [4]: > 100 µg/mL
- IC50 [7]: 10.7 µg/mL (≈ 82.3 µM)
- IC50 [8]: 1.3 µg/mL (≈ 9.99 µM)
- IC50 [11]: 12.1 µg/mL (≈ 93 µM)
- IC50 [12]: 2.6 µg/mL (≈ 20 µM)
- IC50 [13]: 3.5 µg/mL (≈ 26.9 µM)
- IC50 [15]: 3.7 µg/mL (≈ 28.4 µM)
